The subject of data set [1] is Mus musculus. Put plainly: Effect on RNA synthesis in tumor of CD-1 mouse allografted with mouse S180A cells assessed as [3H]-uridine incorporation at 20 mg/kg, ip pretreated for 1 hr followed by radiotracer-addition measured after 1 hr relative to control. The data set is classed as functional. The settings on record: route intraperitoneal. In short, it runs like this: (§1)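 Sarcoma 180 ascites cells implanted 6 days earlier. Mice received a single ip dose of 10–80 mg/kg, then 1 h later an ip tracer: 200 μg thymidine-3H, 200 μg uridine-3H or 125 μg DL-leucine-14C. Tracer was incorporated for 1 h. Specific activity of tumor-cell DNA, RNA or protein is expressed as % of untreated controls. Values are means of 4-16 mice, each analyzed separately.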

The test system of data set [2] is Mus musculus. Put plainly: Effect on RNA synthesis in tumor of CD-1 mouse allografted with mouse S180A cells assessed as [3H]-uridine incorporation at 40 mg/kg, ip pretreated for 1 hr followed by radiotracer-addition measured after 1 hr relative to control. The data set is classed as functional. The settings on record: route intraperitoneal. An outline of the steps:
as §1

Data set [3] can be described thus: Antineoplastic activity against mouse S180A cells allografted in CD-1 mouse assessed as average survival at 20 mg/kg administered qd for 6 days (reference value: 12.9 +/- 1.2 days). Format: functional. In short, it runs like this: (§2)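 Ascitic tumours were transplanted from an appropriate donor mouse carrying a 7-day tumour growth. Drug was given at 10–60 mg/kg/day for six consecutive days. Sensitivity was judged by prolongation of survival time relative to untreated tumour-bearing controls. Mice were weighed throughout, and percentage weight change from onset to end of therapy indicated toxicity.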

For data set [4], the system named is Mus musculus. Nature of the data set: Toxicity in BDF1 mouse allografted with mouse L1210 cells assessed as change in body weight at 40 mg/kg administered qd for 6 days (reference value: 13.6%). Format: organism-based. On the set-up: dose 40 mg/kg. The settings on record: in vivo, 144 h. An outline of the steps: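 Ascitic tumors were transplanted from a donor mouse bearing a 7-day tumor. Daily doses were given for six consecutive days. Percentage body-weight change from onset to termination of therapy served as the index of drug toxicity.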

Data set [5] is described as follows: Antineoplastic activity against mouse Hepa129 cells allografted in C3H mouse assessed as mouse survival at 60 mg/kg administered qd for 6 days measured for 50 days relative to control. Format: functional. In short, it runs like this: as §2

Take `Cc1ccc(S(=O)(=O)N/N=C/c2cccc[n+]2[O-])cc1`: the Activity is listed as 71% in the data set on Mus musculus [1], 65% in the data set on Mus musculus [2] and 2.8% in the data set with Mus musculus [4]. In addition, the Survival in data set [3] stood at 24.9 days. Also, the survival at 60 mg/kg in data set [5] came out at 20%.

These data come from ChEMBL document CHEMBL3271971, “Antineoplastic and biochemical properties of arylsulfonylhydrazones of 2-formylpyridine N-oxide” (J Med Chem, 1976).
